Published values pooled from the literature.
Target: Protein kinase C delta type (PRKCD, Homo sapiens, UniProt Q05655)

The remaining binding of `O=C(NCc1ncc(C(F)(F)F)cc1Cl)c1ccc2c(c1)C1(CCS(=O)(=O)CC1)[C@@H](C1CC1)N2S(=O)(=O)c1ccc(F)cc1` is reported as 100% (cell-free assay; competition with immobilised ligand; 1 µM).
With `COc1cnc(Nc2cccc(S(N)(=O)=O)c2)nc1N1CCN(c2ccccc2)CC1` the remaining binding was 100% (binding; competition with immobilised ligand; 1 µM).
For `FC(F)(F)Oc1cccc(-c2cnc3ccc(-c4ccncc4)nn23)c1`, the remaining binding was 71% (cell-free assay; competition with immobilised ligand; 5 µM).
The remaining binding of `c1cncc(-c2cccc(Nc3nccc(NC4CCCCC4)n3)c2)c1` is reported as 45% (binding; competition with immobilised ligand; 10 µM).
With `CN(c1nccc(-c2cnn3ncccc23)n1)C1CC1` the remaining binding was 85% (binding; 1 µM).
With `O=C(c1ccc(Nc2ncc(Cl)c(-c3ccc(Cl)s3)n2)cc1)N1CCC(N2CCCC2)CC1` the remaining binding was 48% (binding; competition with immobilised ligand; 1 µM).
With `N[C@H]1CCN(c2nccc(-c3cnn4ncccc34)n2)C1` the remaining binding was 100% (binding; 1 µM).
The remaining binding of `O=C(NCCCN1CCOCC1)c1ccc(Nc2ncc(Cl)c(-c3ccc(Cl)s3)n2)cc1` is reported as 81% (binding; competition with immobilised ligand; 1 µM).
The remaining binding of `Cc1nc(N2CC[C@@H](O)C2)ncc1-c1cc(C(F)(F)F)cc2[nH]ncc12` is reported as 94% (cell-free assay; competition with immobilised ligand; 1 µM).
`CN(C)c1ncc(F)c(-c2cnn3ncccc23)n1` gave a remaining binding of 100% (binding; 1 µM).
The remaining binding of `Nc1ncc2c(n1)-c1c([nH]c3ccc(C#CC4CC4)cc13)CCCC2` is reported as 97% (binding; competition with immobilised ligand; 1 µM).
For `C[C@H]1CCN(c2nccc(-c3cnn4ncccc34)n2)C1`, the remaining binding was 100% (binding; 1 µM).
For `O=C(N[C@H]1CCCCC/C=C\C2C[C@@]2(C(=O)O)NC(=O)[C@@H]2C[C@@H](Oc3ccncc3)CN2C1=O)OC1CCCC1` (stereo partly drawn), the remaining binding was 100% (cell-free assay; competition with immobilised ligand; 1 µM).
`C=CC(=O)N1CCC(C(=O)NCC(=O)N2CCN(c3nc(-c4cnc(N)nc4C(F)F)nc(N4CCOCC4)n3)CC2)CC1` gave a remaining binding of 100% (binding; competition with immobilised ligand; 1 µM).
With `F[C@@H]1CCN(c2nccc(-c3cnn4ncccc34)n2)C1` the remaining binding was 100% (binding; 1 µM).
`CN1CCN(c2cnc3c(C4CCN(C(=O)c5ccc(OC(F)(F)F)cc5N)CC4)ncnc3c2)CC1` gave a remaining binding of 100% (cell-free assay; competition with immobilised ligand; 1 µM).
The remaining binding of `CN(C)c1nccc(-c2cnn3ncccc23)n1` is reported as 100% (binding; 1 µM).
The remaining binding of `O=C(Nc1cnc(Oc2ccc(F)cc2)nc1)N1CCc2ncccc2[C@@H]1c1ccc(F)cc1` is reported as 87% (cell-free assay; competition with immobilised ligand; 1 µM).
`Cc1cnc(Nc2ccc(C(=O)N3CCC(N4CCCC4)CC3)cc2)nc1-c1cc2ccccc2s1` gave a remaining binding of 23% (binding; competition with immobilised ligand; 1 µM).
For `O=C(Nc1c[nH]nc1C(=O)NC1CCNCC1)c1cc(F)cc(F)c1`, the remaining binding was 100% (binding; competition with immobilised ligand; 1 µM).
With `C[C@H](c1ccnc(Nc2nc3ccc(-c4cc(N(C)C)ncn4)cc3[nH]2)c1)N1CCN(C(=O)CC(F)(F)F)CC1` the remaining binding was 100% (cell-free assay; competition with immobilised ligand; 0.1 µM).
